From ChEMBL document CHEMBL1158185, “Synthesis and potent antileukemic activities of 10-benzyl-9(10H)-acridinones” (Bioorg Med Chem, 2008)

What was measured:
[1] = tested on: CCRF-CEM; assay: Antiproliferative activity against human CCRF-CEM cells after 48 hrs by MTT assay; format: functional, cell-based
Outline: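 CCRF-CEM cells in RPMI 1640 with 10% FBS, penicillin/streptomycin, 37 °C, 5% CO2, seeded at 2 × 10⁵ cells/mL. Compounds added at various concentrations, each in quintuplicate, for 48 h. Growth read by MTT. IC50 taken as the concentration giving 50% growth inhibition.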

[2] = tested on: K562; assay: Antiproliferative activity against human K-562 cells by MTT assay; format: functional, cell-based
Outline: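 K562 cells seeded at 2 × 10⁵ cells/mL. Compound added at various concentrations in quintuplicate, then incubated. Viability read by MTT. IC50 is the concentration inhibiting growth by 50%.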

[3] = tested on: HL-60; assay: Antiproliferative activity against human HL-60 cells by MTT assay; format: functional, cell-based
Outline: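 HL60 cells in RPMI 1640 with 10% FBS, penicillin/streptomycin, 37 °C, 5% CO2, seeded at 2 × 10⁵ cells/mL. Compound added at various concentrations in quintuplicate, then incubated. Viability read by MTT. IC50 is the concentration giving 50% growth inhibition.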

[4] = tested on: CCRF-CEM; assay: Induction of apoptosis in human CCRF-CEM cells assessed as accumulation at sub-G0 phase after 24 hrs by flow cytometry; format: functional, cell-based
Outline: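 CCRF-CEM cells exposed to compound at 0.5, 1.0 or 2.5 μM for 24 h at 37 °C, alongside untreated controls. Cells washed twice in PBS, fixed in ice-cold 70% ethanol at 4 °C for 1–2 h, then stained with propidium iodide. Sub-diploid (sub-G0) DNA peak measured by flow cytometry, 488 nm argon laser.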

[5] = tested on: CCRF-CEM; assay: Induction of early stage apoptosis in human CCRF-CEM cells at 1 uM after 48 hrs by annexin V-FITC/propidium iodide staining relative to control; format: functional
Outline: (§1)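 CCRF-CEM cells treated with compound at 1.0, 2.5 or 5 μM for 48 h, alongside untreated controls. Stained with annexin V-FITC/PI kit and analysed by flow cytometry, 488 nm laser. Early apoptosis counted as annexin V+/PI−; late apoptosis or necrosis as double positive.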

[6] = tested on: CCRF-CEM; assay: Induction of early stage apoptosis in human CCRF-CEM cells at 5 uM after 48 hrs by annexin V-FITC/propidium iodide staining relative to control; format: functional; outline: as §1
[7] = tested on: CCRF-CEM; assay: Induction of late stage apoptosis in human CCRF-CEM cells at 1 uM after 48 hrs by annexin V-FITC/propidium iodide staining relative to control; format: functional; outline: as §1
[8] = tested on: CCRF-CEM; assay: Induction of late stage apoptosis in human CCRF-CEM cells at 5 uM after 48 hrs by annexin V-FITC/propidium iodide staining relative to control; format: functional; outline: as §1
[9] = tested on: CCRF-CEM; assay: Induction of early stage apoptosis in human CCRF-CEM cells at 2.5 uM after 48 hrs by annexin V-FITC/propidium iodide staining relative to control; format: functional; outline: as §1
[10] = tested on: CCRF-CEM; assay: Induction of late stage apoptosis in human CCRF-CEM cells at 2.5 uM after 48 hrs by annexin V-FITC/propidium iodide staining relative to control; format: functional; outline: as §1

O=c1c2ccccc2[nH]c2ccccc12 [ACRIDONE]
IC50 [1]: > 100 µM

CCCOc1cc(Cn2c3ccccc3c(=O)c3ccccc32)cc(OCCC)c1
IC50 [1]: 39.1 µM

COc1cc(Cn2c3ccccc3c(=O)c3ccccc32)cc(OC)c1OC
IC50 [1]: 1.5 µM

CCCCOc1cc(Cn2c3ccccc3c(=O)c3ccccc32)cc(OCCCC)c1
IC50 [1]: > 100 µM

COc1cc(Cn2c3ccccc3c(=O)c3ccccc32)cc(OC)c1
IC50 [1]: 0.7 µM | IC50 [2]: 11.4 µM | IC50 [3]: 600 nM | Activity [4]: Dose-dependent effect | Activity [5]: 9.5% | Activity [6]: 21.7% | Activity [7]: 10% | Activity [8]: 41.6% | Activity [9]: 27.4% | Activity [10]: 33.6%

O=c1c2ccccc2n(Cc2ccccc2)c2ccccc12
IC50 [1]: 52 µM

O=c1c2ccccc2n(Cc2cccc(F)c2)c2ccccc12
IC50 [1]: 62 µM

Cc1cccc(Cn2c3ccccc3c(=O)c3ccccc32)c1
IC50 [1]: 8.8 µM

O=c1c2ccccc2n(Cc2cccc(C(F)(F)F)c2)c2ccccc12
IC50 [1]: 36 µM

COc1cccc(Cn2c3ccccc3c(=O)c3ccccc32)c1
IC50 [1]: > 100 µM

COc1ccc(Cn2c3ccccc3c(=O)c3ccccc32)cc1
IC50 [1]: > 100 µM

COc1cc(CN2CCC(=O)CC2)cc(OC)c1OC
IC50 [1]: > 100 µM

O=c1c2ccccc2n(Cc2cc(OCc3ccccc3)cc(OCc3ccccc3)c2)c2ccccc12
IC50 [1]: > 100 µM

CCOc1cc(Cn2c3ccccc3c(=O)c3ccccc32)cc(OCC)c1
IC50 [1]: 6.7 µM
